Test results published in ChEMBL document CHEMBL2321752, “A potent and highly efficacious Bcl-2/Bcl-xL inhibitor” (J Med Chem, 2013).
Calls of active or inactive are those of the source. The rule behind the calls is not given here.

Key:
[1] = Toxicity in iv dosed SCID mouse assessed as weight loss administered 5 days per week for 2 weeks; type: organism-based; conditions: in vivo
In short: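 Maximum tolerated dose study in SCID mice. Compound was given intravenously at 15 or 25 mg/kg, daily, 5 days a week for 2 weeks. Body weight loss and other signs of toxicity were monitored during and after treatment.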

[2] = tested on: Mus musculus; assay: Toxicity in SCID mouse 15 mg/kg, iv administered 5 days per week for 2 weeks; type: organism-based; set-up: dose 15 mg/kg, route intravenous; conditions: in vivo
In short: (§1)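 Tolerability run in non-tumor-bearing SCID mice. Compound given intravenously at 15 or 25 mg/kg, daily, 5 days a week for 2 weeks. Weight loss and other signs of toxicity were followed during and after treatment, and the maximum tolerated dose was set from weight loss.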

[3] = tested on: NCI-H146; assay: Antitumor activity against human NCI-H146 cells xenografted in SCID mouse assessed as tumor regression at 15 mg/kg, iv administered 5 days per week for 2 weeks measured on day 62; type: functional, organism-based; set-up: dose 15 mg/kg
In short: (§2)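 H146 cells (5×10^6, with Matrigel) implanted subcutaneously on the dorsal side of SCID mice, one tumor per mouse. Mice with tumors of 100–150 mm³ were randomized into groups of 8, mean volume 126 mm³. Vehicle or compound given intravenously at 15 mg/kg, daily, 5 days/week for 2 weeks. Tumor volume was followed over time.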

[4] = target: Apoptosis regulator Bcl-2 (Homo sapiens, UniProt P10415); assay: Binding affinity to BCL2 (unknown origin) after 2 hrs by fluorescence polarization assay
In short: (§3)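 Competitive FP binding assay. Preformed protein/fluorescent probe complexes were used at 1.5/1 nM for Bcl-2, 10/2 nM for Bcl-xL and 20/2 nM for Mcl-1. These were mixed with serially diluted inhibitor and shaken gently for 2 h at room temperature before millipolarization was read. IC50 came from nonlinear regression, and Ki was calculated from IC50.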

[5] = target: Induced myeloid leukemia cell differentiation protein Mcl-1 (Homo sapiens, UniProt Q07820); assay: Binding affinity to MCL1 (unknown origin) after 2 hrs by fluorescence polarization assay; in short: as §3
[6] = tested on: Mus musculus; assay: Toxicity in SCID mouse assessed as weight loss at 15 mg/kg, iv administered 5 days per week for 2 weeks relative to control; type: organism-based; set-up: dose 15 mg/kg, route intravenous; conditions: in vivo; in short: as §1
[7] = tested on: Mus musculus; assay: Toxicity in SCID mouse xenografted with human NCI-H146 cells assessed as weight loss at 15 mg/kg, iv administered 5 days per week for 2 weeks; type: organism-based; set-up: dose 15 mg/kg, route intravenous; conditions: in vivo
In short: (§4)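 SCID mice carried subcutaneous H146 xenografts, 8 per group, starting mean tumor volume 126 mm³. Dosing was intravenous at 15 mg/kg, daily, 5 days/week for 2 weeks. Body weight and other signs of toxicity were monitored during and after treatment.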

[8] = Cytotoxicity against human NCI-H146 cells assessed as growth inhibition after 4 days by WST assay; type: functional, cell-based; conditions: NCI-H146, 96 h
[9] = tested on: NCI-H1417; assay: Cytotoxicity against human NCI-H1417 cells assessed as growth inhibition after 4 days by WST assay; type: functional, cell-based; conditions: NCI-H1417, 96 h
In short: (§5)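 Human small-cell lung cancer line from ATCC, kept in RPMI-1640 with 10% FBS. Cells were exposed to serial compound concentrations for 4 days. WST-8 dye was then added for a further 1–2 h and absorbance read at 450 nm. IC50 was derived from absorbance of treated versus untreated cells. At least three independent experiments per cell line; standard deviation reported.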

[10] = tested on: Mus musculus; assay: Toxicity in SCID mouse xenografted with human NCI-H146 cells 15 mg/kg, iv administered 5 days per week for 2 weeks; type: organism-based; set-up: dose 15 mg/kg, route intravenous; conditions: in vivo; in short: as §4
[11] = tested on: NCI-H146; assay: Antitumor activity against human NCI-H146 cells xenografted in SCID mouse assessed as tumor regression at 15 mg/kg, iv administered 5 days per week for 2 weeks; type: functional, organism-based; set-up: dose 15 mg/kg; in short: as §2
[12] = tested on: NCI-H146; assay: Induction of apoptosis in human NCI-H146 cells xenografted in SCID mouse assessed as increase in caspase-3 cleavage at 15 mg/kg, iv after 3 to 6 hrs by Western blotting analysis; type: functional, organism-based; set-up: dose 15 mg/kg
In short: (§6)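 SCID mice bearing subcutaneous H146 xenografts of about 100 mm³ got a single intravenous dose of 15 mg/kg or vehicle. Tumors were harvested at 3, 6 or 24 h. Western blot then measured total and cleaved PARP and caspase-3.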

[13] = Antitumor activity against human NCI-H146 cells xenografted in SCID mouse assessed as tumor volume at 15 mg/kg, iv administered 5 days per week for 2 weeks measured on day 117 (reference value: 130 mm'3); type: functional; in short: as §2
[14] = tested on: NCI-H1963; assay: Cytotoxicity against human NCI-H1963 cells assessed as growth inhibition after 4 days by WST assay; type: functional, cell-based; conditions: NCI-H1963, 96 h; in short: as §5
[15] = tested on: Mus musculus; assay: Toxicity in SCID mouse assessed as weight loss at 25 mg/kg, iv administered 5 days per week for 2 weeks relative to control; type: organism-based; set-up: dose 25 mg/kg, route intravenous; conditions: in vivo; in short: as §1
[16] = target: Bcl-2-like protein 1 (Homo sapiens, UniProt Q07817); assay: Binding affinity to BCL-XL (unknown origin) after 2 hrs by fluorescence polarization assay; in short: as §3
[17] = tested on: NCI-H187; assay: Cytotoxicity against human NCI-H187 cells assessed as growth inhibition after 4 days by WST assay; type: functional, cell-based; conditions: NCI-H187, 96 h; in short: as §5
[18] = tested on: NCI-H146; assay: Induction of apoptosis in human NCI-H146 cells xenografted in SCID mouse assessed as increase in PARP cleavage at 15 mg/kg, iv after 3 to 6 hrs by Western blotting analysis; type: functional, organism-based; set-up: dose 15 mg/kg; in short: as §6

Chain of Bcl-2-like protein 1 (Q07817 whole entry): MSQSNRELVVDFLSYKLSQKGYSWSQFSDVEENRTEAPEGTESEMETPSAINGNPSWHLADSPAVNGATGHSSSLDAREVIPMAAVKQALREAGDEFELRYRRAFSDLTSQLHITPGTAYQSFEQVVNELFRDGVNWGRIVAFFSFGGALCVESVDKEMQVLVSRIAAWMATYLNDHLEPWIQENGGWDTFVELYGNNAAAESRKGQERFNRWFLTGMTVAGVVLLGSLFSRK
Chain of Apoptosis regulator Bcl-2 (P10415 whole entry): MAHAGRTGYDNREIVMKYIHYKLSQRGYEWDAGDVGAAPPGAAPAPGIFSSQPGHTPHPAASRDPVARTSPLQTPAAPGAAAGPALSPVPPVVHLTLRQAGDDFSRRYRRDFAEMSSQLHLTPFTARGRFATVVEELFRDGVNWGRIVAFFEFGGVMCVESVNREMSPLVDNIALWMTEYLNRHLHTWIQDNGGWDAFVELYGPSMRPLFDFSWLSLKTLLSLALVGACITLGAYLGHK
Chain of Induced myeloid leukemia cell differentiation protein Mcl-1 (Q07820 whole entry): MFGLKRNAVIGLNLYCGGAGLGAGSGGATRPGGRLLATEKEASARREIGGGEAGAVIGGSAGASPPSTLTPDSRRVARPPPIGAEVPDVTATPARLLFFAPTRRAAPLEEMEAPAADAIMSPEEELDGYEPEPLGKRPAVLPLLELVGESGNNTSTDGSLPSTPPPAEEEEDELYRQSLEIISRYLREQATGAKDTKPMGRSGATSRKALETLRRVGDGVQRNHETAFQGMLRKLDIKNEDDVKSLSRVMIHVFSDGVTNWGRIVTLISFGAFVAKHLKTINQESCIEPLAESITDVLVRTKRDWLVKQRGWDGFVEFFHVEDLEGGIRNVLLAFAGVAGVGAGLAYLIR

| IC50 [4] [nM] | IC50 [16] [nM] | Structure (SMILES) | IC50 [8] [nM] | IC50 [9] [nM] | IC50 [14] [nM] | IC50 [17] [nM] | also measured |
| --- | --- | --- | --- | --- | --- | --- | --- |
| 110 | 32 | CN(C)CC[C@H](CSc1ccccc1)Nc1ccc(S(=O)(=O)Nc2ccc(N3CCN(c4cccc(-c5ccnn5-c5ccc(Cl)cc5)c4)CC3)cc2)cc1[N+](=O)[O-] | > 10000 |  |  |  |  |
| 10 | 8.2 | CCCn1c(C)c(C(=O)O)c(-c2cccc(N3CCN(c4ccc(NS(=O)(=O)c5ccc(N[C@H](CCN(C)C)CSc6ccccc6)c([N+](=O)[O-])c5)cc4)CC3)c2)c1-c1ccc(Cl)cc1 | 42 |  |  |  |  |
| 3.8 | 4.7 | Cc1oc(-c2ccc(Cl)cc2)c(-c2cccc(N3CCN(c4ccc(NS(=O)(=O)c5ccc(N[C@H](CCN(C)C)CSc6ccccc6)c([N+](=O)[O-])c5)cc4)CC3)c2)c1C(=O)O | 199 |  |  |  |  |
| 350 | 22 | CN(C)CC[C@H](CSc1ccccc1)Nc1ccc(S(=O)(=O)Nc2ccc(N3CCN(c4cccc(-c5cnoc5-c5ccc(Cl)cc5)c4)CC3)cc2)cc1[N+](=O)[O-] | > 10000 |  |  |  |  |
| 210 | 15 | CN(C)CC[C@H](CSc1ccccc1)Nc1ccc(S(=O)(=O)Nc2ccc(N3CCN(c4cccc(-c5cnn(C)c5-c5ccc(Cl)cc5)c4)CC3)cc2)cc1[N+](=O)[O-] | > 10000 |  |  |  |  |
|  |  | CC1(C)CCC(c2ccc(Cl)cc2)=C(CN2CCN(c3ccc(C(=O)NS(=O)(=O)c4ccc(N[C@H](CCN5CCOCC5)CSc5ccccc5)c(S(=O)(=O)C(F)(F)F)c4)cc3)CC2)C1 [NAVITOCLAX] |  | 54.2 | 26.6 | 38.4 |  |
| 271 | 13 | Cc1c(C(F)(F)F)c(-c2cccc(N3CCN(c4ccc(NS(=O)(=O)c5ccc(N[C@H](CCN(C)C)CSc6ccccc6)c([N+](=O)[O-])c5)cc4)CC3)c2)c(-c2ccc(Cl)cc2)n1C | > 1000 |  |  |  |  |
| 140 | 26 | CN(C)CC[C@H](CSc1ccccc1)Nc1ccc(S(=O)(=O)Nc2ccc(N3CCN(c4cccc(-c5cn(C)nc5-c5ccc(Cl)cc5)c4)CC3)cc2)cc1[N+](=O)[O-] | > 10000 |  |  |  |  |
| 5.6 | 9.4 | Cc1c(C(=O)N2CC(C)(O)C2)c(-c2cccc(N3CCN(c4ccc(NS(=O)(=O)c5ccc(N[C@H](CCN(C)C)CSc6ccccc6)c([N+](=O)[O-])c5)cc4)CC3)c2)c(-c2ccc(Cl)cc2)n1C | 66 |  |  |  |  |
|  |  | CN(C)CC[C@H](CSc1ccccc1)Nc1ccc(S(=O)(=O)NC(=O)c2ccc(N3CCN(Cc4ccccc4-c4ccc(Cl)cc4)CC3)cc2)cc1[N+](=O)[O-] [ABT 737] |  | 173 | 54 | 138 |  |

| Structure (SMILES) | IC50 [4] [nM] | IC50 [16] [nM] | IC50 [8] [nM] | IC50 [9] [nM] | IC50 [14] [nM] | IC50 [17] [nM] | also measured |
| --- | --- | --- | --- | --- | --- | --- | --- |
| Cc1c(C(=O)NS(C)(=O)=O)c(-c2cccc(N3CCN(c4ccc(NS(=O)(=O)c5ccc(N[C@H](CCN(C)C)CSc6ccccc6)c([N+](=O)[O-])c5)cc4)CC3)c2)c(-c2ccc(Cl)cc2)n1C(C)C | 1.8 | 6.9 | 1.3 | 2.3 | 1 | 1.4 | MTD at 2 weeks [1]: 15 mg/kg; Activity [2]: Non-toxic; Activity [3]: Active; Ki [4]: < 1 nM; IC50 [5]: > 2000 nM; Activity [6]: < 5%; Activity [7]: Non-toxic; Activity [10]: Non-toxic; Activity [11]: Active; Activity [12]: Active; Activity [13]: 47 mm3; Activity [15]: 10%; Ki [16]: < 1 nM; Activity [18]: Active |
| CCn1c(C)c(C(=O)NS(C)(=O)=O)c(-c2cccc(N3CCN(c4ccc(NS(=O)(=O)c5ccc(N[C@H](CCN(C)C)CSc6ccccc6)c([N+](=O)[O-])c5)cc4)CC3)c2)c1-c1ccc(Cl)cc1 | 1.8 | 7 | 4.8 | 11.1 | 8.2 | 7.9 | MTD at 2 weeks [1]: 15 mg/kg; Activity [2]: Non-toxic; IC50 [5]: > 2000 nM; Activity [6]: < 5%; Activity [11]: Active; Activity [12]: Active; Activity [15]: 10%; Activity [18]: Active |
